Data taken from PMC2831464 (Clinical cancer research : an official journal of the …, 2010).
“And” between values parts separate entries of the source, which are not always exact repeats. Equal values may be shown once. “Also recorded” adds a separate entry of the source.

How the values were obtained:
CYP3A4 = settings: in-vitro data; cited from earlier work
[1] = system: refractory solid malignancies; assay: Tumor response per RECIST v1.0; assay type: in vivo, human
UGT1A8 = settings: cited from earlier work
[2] = Exposure-toxicity relationship, sigmoid E-max model; assay type: in vivo, human
Procedure, shortened: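 Patients received a 1-h IV infusion of test compound daily × 5 every 21 days. Toxicity measure was the cycle 1 nadir of ANC and platelets, expressed as % decrease. Exposure metrics were total test compound AUC (day 1, cycle 1) and administered daily dosage level. Total rather than lactone parameters were used.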

[3] = Plasma pharmacokinetics of AR-67 lactone and carboxylate; assay type: in vivo, human; settings: for Cmax, total: observed at 45 min of 1-hr infusion
Procedure, shortened: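 Test compound was given as a 1-h IV infusion daily × 5. Heparinized blood was drawn on days 1 and 4 of cycle 1: pre-dose, 5, 45 and 65 min, and 1.5, 2, 4, 6, 8 and 24 h after infusion start. Plasma lactone and carboxylate were quantified by validated HPLC-fluorescence. Parameters were noncompartmental. Cmax was the observed 45-min value. Half-life required ≥3 elimination-phase points.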

[4] = cycle 1, all patients, sigmoid E-max model
[5] = total AR-67 AUC day 1 of cycle 1, sigmoid E-max model
[6] = day 1 cycle 1, 1.2 mg/m^2 (n=2), mean
[7] = day 1 cycle 1, 1.67 mg/m^2 (n=3), mean
[8] = day 1 cycle 1, 2.34 mg/m^2 (n=3), mean
[9] = day 1 cycle 1, 3.23 mg/m^2 (n=3), mean
[10] = day 1 cycle 1, 4.5 mg/m^2 (n=1)
[11] = day 1 cycle 1, 6.3 mg/m^2 (n=1)
[12] = day 1 cycle 1, 7.5 mg/m^2 (n=7), mean
[13] = day 1 cycle 1, 8.9 mg/m^2 (n=4), mean
[14] = day 1 cycle 1, 12.4 mg/m^2 (n=2), mean
[15] = day 4 cycle 1, 1.2 mg/m^2 (n=1)
[16] = day 4 cycle 1, 1.67 mg/m^2 (n=3), mean
[17] = day 4 cycle 1, 2.34 mg/m^2 (n=3), mean
[18] = day 4 cycle 1, 3.23 mg/m^2 (n=3), mean
[19] = day 4 cycle 1, 4.5 mg/m^2 (n=1)
[20] = day 4 cycle 1, 6.3 mg/m^2 (n=1)
[21] = day 4 cycle 1, 7.5 mg/m^2 (n=7), mean
[22] = day 4 cycle 1, 8.9 mg/m^2 (n=4), mean
[23] = day 4 cycle 1, 12.4 mg/m^2 (n=2), mean

What does the source list for `CC[C@@]1(O)C(=O)OCc2c1cc1n(c2=O)Cc2c-1nc1ccc(O)cc1c2[Si](C)(C)C(C)(C)C` [AR-67, 7-t-butyldimethylsilyl-10-hydroxycamptothecin]?
substrate for CYP3A4 (CYP3A4): is a substrate; subjects with stable disease ([1]; 22 subjects evaluable): Four; duration of prolonged partial response ([1]; one patient): > 16 months; response per RECIST v1.0 ([1]; one subject, squamous cell carcinoma of the lung (NSCLC), dosage level 5.5, ten cycles): prolonged partial response; time after end of cycle 10 with partial response maintained ([1]; recurrent NSCLC patient, 10 cycles, as of this writing): ≥ 7 months; metabolism by UGT1A8 (UGT1A8): extensively metabolized; dosage level ED50 (95% CI) for % decrease in ANC [2, 4]: 6.1 (4.3 – 8.7) mg/m^2; dosage level ED50 (95% CI) for % decrease in platelets [2, 4]: 4.9 (3.2 – 7.6) mg/m^2; AUC ED50 (95% CI) for % decrease in ANC [2, 5]: 323.6 (231.9 – 451.6) hr*ng/mL; AUC ED50 (95% CI) for % decrease in platelets [2, 5]: 364.2 (249.4 – 531.9) hr*ng/mL; clearance with increasing dosage ([3]; 1.2–12.4 mg/m^2/day): clearance was constant; decrease in AUC between days 1 and 4 ([3]; all patients, dexamethasone co-treatment): ~ 20%; drug accumulation on day 4 ([3]; daily × 5 dosing, cycle 1): No drug accumulation was observed; also recorded: no evidence of accumulation; Clearancetotal [3, 6]: 13.8 L/hr/m^2; Lactone AUC(0−∞) [3, 6]: 81 ng·h/mL; Total AUC(0−∞) [3, 6]: 88 ng·h/mL; Vss, total [3, 6]: 7.4 L/m^2; Cmax, total [3, 6]: 77.6 ng/mL; Clearancetotal [3, 7]: 13.2 L/hr/m^2; Lactone AUC(0−∞) [3, 7]: 117 ng·h/mL; Total AUC(0−∞) [3, 7]: 128 ng·h/mL; Vss, total [3, 7]: 13.1 L/m^2; Cmax, total [3, 7]: 96.9 ng/mL; Clearancetotal [3, 8]: 14.1 L/hr/m^2; Lactone AUC(0−∞) [3, 8]: 186 ng·h/mL; Total AUC(0−∞) [3, 8]: 201 ng·h/mL; Vss, total [3, 8]: 13.5 L/m^2; Cmax, total [3, 8]: 158.9 ng/mL; Clearancetotal [3, 9]: 11.6 L/hr/m^2; Lactone AUC(0−∞) [3, 9]: 269 ng·h/mL; Total AUC(0−∞) [3, 9]: 290 ng·h/mL; Vss, total [3, 9]: 9.6 L/m^2; Cmax, total [3, 9]: 221.9 ng/mL; Clearancetotal [3, 10]: 21 L/hr/m^2; Lactone AUC(0−∞) [3, 10]: 179 ng·h/mL; Total AUC(0−∞) [3, 10]: 214 ng·h/mL; Vss, total [3, 10]: 32.7 L/m^2; Cmax, total [3, 10]: 117.8 ng/mL; Clearancetotal [3, 11]: 12.9 L/hr/m^2; Lactone AUC(0−∞) [3, 11]: 334 ng·h/mL; Total AUC(0−∞) [3, 11]: 490 ng·h/mL; Vss, total [3, 11]: 51.6 L/m^2; Cmax, total [3, 11]: 168.5 ng/mL; Clearancetotal [3, 12]: 13.1 L/hr/m^2; Lactone AUC(0−∞) [3, 12]: 498 ng·h/mL; T(1/2)total [3, 12]: 1.4 h; Total AUC(0−∞) [3, 12]: 581 ng·h/mL; Vss, total [3, 12]: 18.7 L/m^2; Cmax, total [3, 12]: 349.7 ng/mL; Clearancetotal [3, 13]: 18.9 L/hr/m^2; Lactone AUC(0−∞) [3, 13]: 471 ng·h/mL; T(1/2)total [3, 13]: 1.6 h; Total AUC(0−∞) [3, 13]: 502 ng·h/mL; Vss, total [3, 13]: 30.1 L/m^2; Cmax, total [3, 13]: 290.6 ng/mL; Clearancetotal [3, 14]: 15.8 L/hr/m^2; Lactone AUC(0−∞) [3, 14]: 686 ng·h/mL; T(1/2)total [3, 14]: 1.1 h; Total AUC(0−∞) [3, 14]: 786 ng·h/mL; Vss, total [3, 14]: 18.1 L/m^2; Cmax, total [3, 14]: 464.7 ng/mL; Clearancetotal ([3]; day 1 cycle 1, All dosage levels (N=26), mean): 14.5 ±4.1 L/hr/m^2 and 14.5 L/hr/m^2; T(1/2)total ([3]; day 1 cycle 1, All dosage levels, mean): 1.4 h; Clearancetotal [3, 15]: 23.6 L/hr/m^2; Lactone AUC(0−∞) [3, 15]: 49 ng·h/mL; Total AUC(0−∞) [3, 15]: 51 ng·h/mL; Vss, total [3, 15]: 15.6 L/m^2; Cmax, total [3, 15]: 51.6 ng/mL; Clearancetotal [3, 16]: 16.7 L/hr/m^2; Lactone AUC(0−∞) [3, 16]: 109 ng·h/mL; Total AUC(0−∞) [3, 16]: 115 ng·h/mL; Vss, total [3, 16]: 16.3 L/m^2; Cmax, total [3, 16]: 74.6 ng/mL; Clearancetotal [3, 17]: 15.3 L/hr/m^2; Lactone AUC(0−∞) [3, 17]: 137 ng·h/mL; Total AUC(0−∞) [3, 17]: 154 ng·h/mL; Vss, total [3, 17]: 7.9 L/m^2; Cmax, total [3, 17]: 137.8 ng/mL; Clearancetotal [3, 18]: 13.3 L/hr/m^2; Lactone AUC(0−∞) [3, 18]: 236 ng·h/mL; Total AUC(0−∞) [3, 18]: 255 ng·h/mL; Vss, total [3, 18]: 10.6 L/m^2; Cmax, total [3, 18]: 195 ng/mL; Clearancetotal [3, 19]: 24.2 L/hr/m^2; Lactone AUC(0−∞) [3, 19]: 149 ng·h/mL; Total AUC(0−∞) [3, 19]: 186 ng·h/mL; Vss, total [3, 19]: 45.3 L/m^2; Cmax, total [3, 19]: 82.5 ng/mL; Clearancetotal [3, 20]: 14.7 L/hr/m^2; Lactone AUC(0−∞) [3, 20]: 327 ng·h/mL; Total AUC(0−∞) [3, 20]: 429 ng·h/mL; Vss, total [3, 20]: 35.3 L/m^2; Cmax, total [3, 20]: 166.4 ng/mL; Clearancetotal [3, 21]: 16.8 L/hr/m^2; Lactone AUC(0−∞) [3, 21]: 411 ng·h/mL; T(1/2)total [3, 21]: 1.8 h; Total AUC(0−∞) [3, 21]: 478 ng·h/mL; Vss, total [3, 21]: 25.6 L/m^2; Cmax, total [3, 21]: 308.6 ng/mL; Clearancetotal [3, 22]: 18.6 L/hr/m^2; Lactone AUC(0−∞) [3, 22]: 397 ng·h/mL; T(1/2)total [3, 22]: 1.4 h; Total AUC(0−∞) [3, 22]: 507 ng·h/mL; Vss, total [3, 22]: 27.5 L/m^2; Cmax, total [3, 22]: 276.7 ng/mL; Clearancetotal [3, 23]: 19.8 L/hr/m^2; Lactone AUC(0−∞) [3, 23]: 551 ng·h/mL; T(1/2)total [3, 23]: 1.7 h; Total AUC(0−∞) [3, 23]: 663 ng·h/mL; Vss, total [3, 23]: 28.9 L/m^2; Cmax, total [3, 23]: 358.5 ng/mL; Clearancetotal ([3]; day 4 cycle 1, All dosage levels (N=25), mean): 17.4 ±5.2 L/hr/m^2 and 17.4 L/hr/m^2; T(1/2)total ([3]; day 4 cycle 1, All dosage levels, mean): 1.6 h; lactone form as share of the total AR-67 AUC (lactone + carboxylate) ([3]; human plasma, mean (±SD)): 87.5% and ~ 87.5%; increase of mean clearance of total AR-67 from day 1 to day 4 ([3]; p=0.0031, Wilcoxon signed rank): 20%; elimination half-life ([3]; patients, iv): ~ 1.4 hr; elimination profile ([3]; plasma, MTD cohort): bi-exponential profile; share of the total concentration in the lactone form ([3]; plasma, at each time point, all patients): Greater than 80%
